From ChEMBL document CHEMBL5036380, “New Highly Potent NLRP3 Inhibitors: Furanochalcone Velutone F Analogues” (ACS Med Chem Lett, 2022)
Activity calls are given as the source filed them. The rule behind the calls is not given here.

Experiments:
THP-1 [1] = assay: Cytotoxicity against human THP-1 cells assessed as reduction in cell viability at 0.05 to 6.4 uM measured after 90 mins by CCK8 assay; format: cell-based; conditions: thp-1, 1.5 h, dose 0.05-6.4 µM
Procedure, shortened: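 THP-1 cells preincubated with compound (0.05–6.4 μM) for 1.5 h; viability read by CCK8 assay.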

[2] = Cmax in Sprague-Dawley rat at 10 mg/kg, iv measured up to 24 hrs by LC-MS/MS analysis; format: ADME, organism-based; design: route intravenous, dose 10 mg/kg, time <=24; conditions: in vivo
Procedure, shortened: (§1)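 Single doses given intravenously (10 mg/kg) or orally (10, 30, 90 mg/kg); plasma levels quantified by LC/MS/MS at multiple time points. Parameters reported as mean values: AUC0–t, CL, Cmax, T1/2, Tmax, and %F based on AUC.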

THP-1 [3] = assay: Effect on IL-1beta expression in LPS-stimulated human THP-1 cells at 1 uM preincubated for 40 mins followed by LPS stimulation and measured after 3 hrs by Western blot analysis; format: functional, cell-based; conditions: time 220.0 min
Procedure, shortened: (§2)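 THP-1 cells were given compound for 40 min, then primed with LPS for 3 h. Medium supernatant was analysed for TNF-α. Cell extracts were immunoblotted for pro-IL-1β and NLRP3.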

[4] = Tmax in Sprague-Dawley rat at 10 mg/kg, po measured up to 24 hrs by LC-MS/MS analysis; format: ADME, organism-based; conditions: in vivo; procedure, shortened: as §1
[5] = AUC (0 to t) in Sprague-Dawley rat at 90 mg/kg, po measured up to 24 hrs by LC-MS/MS analysis; format: ADME, organism-based; design: route oral, dose 90 mg/kg, time <=24; conditions: in vivo; procedure, shortened: as §1
THP-1 [6] = assay: Effect on TNFalpha expression in LPS-stimulated human THP-1 cells preincubated for 40 mins followed by LPS addition and measured after 3 hrs by Western blot analysis; format: functional, cell-based; conditions: time 220.0 min; procedure, shortened: as §2
[7] = Half life in Sprague-Dawley rat at 90 mg/kg, po measured up to 24 hrs by LC-MS/MS analysis; format: ADME, organism-based; conditions: in vivo; procedure, shortened: as §1
[8] = Half life in Sprague-Dawley rat at 10 mg/kg, iv measured up to 24 hrs by LC-MS/MS analysis; format: ADME, organism-based; conditions: in vivo; procedure, shortened: as §1
THP-1 [9] = assay: Effect on NLRP3 expression in LPS-stimulated human THP-1 cells at 1 uM preincubated for 40 mins followed by LPS stimulation and measured after 3 hrs by Western blot analysis; format: functional, cell-based; procedure, shortened: as §2
[10] = Cmax in Sprague-Dawley rat at 10 mg/kg, po measured up to 24 hrs by LC-MS/MS analysis; format: ADME, organism-based; design: route oral, dose 10 mg/kg, time <=24; conditions: in vivo; procedure, shortened: as §1
[11] = biological target: NACHT, LRR and PYD domains-containing protein 3 (Homo sapiens) (UniProt Q96P20); assay: Binding affinity to NLRP3 in LPS stimulated human THP-1cells assessed as prevention of pronase-mediated protein degradation at 0.01 to 1mM incubated 50 mins before pronase treatment by label-free DARTS assay
Procedure, shortened: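 Drug affinity responsive target stability: THP-1 lysates were incubated with compound (0.01–1 mM), then digested with pronase. NLRP3 remaining was detected by immunoblot.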

[12] = Cmax in Sprague-Dawley rat at 90 mg/kg, po measured up to 24 hrs by LC-MS/MS analysis; format: ADME, organism-based; design: route oral, dose 90 mg/kg, time <=24; conditions: in vivo; procedure, shortened: as §1
[13] = Half life in Sprague-Dawley rat at 30 mg/kg, po measured up to 24 hrs by LC-MS/MS analysis; format: ADME, organism-based; conditions: in vivo; procedure, shortened: as §1
[14] = Half life in Sprague-Dawley rat at 10 mg/kg, po measured up to 24 hrs by LC-MS/MS analysis; format: ADME, organism-based; conditions: in vivo; procedure, shortened: as §1
THP-1 [15] = assay: Effect on TNFalpha expression in LPS-stimulated human THP-1 cells at 1 uM preincubated for 40 mins followed by LPS addition and measured after 3 hrs by Western blot analysis; format: functional, cell-based; conditions: time 220.0 min; procedure, shortened: as §2
[16] = Tmax in Sprague-Dawley rat at 90 mg/kg, po measured up to 24 hrs by LC-MS/MS analysis; format: ADME, organism-based; conditions: in vivo; procedure, shortened: as §1
[17] = Tmax in Sprague-Dawley rat at 10 mg/kg, iv measured up to 24 hrs by LC-MS/MS analysis; format: ADME, organism-based; conditions: in vivo; procedure, shortened: as §1
[18] = AUC (0 to t) in Sprague-Dawley rat at 30 mg/kg, po measured up to 24 hrs by LC-MS/MS analysis; format: ADME, organism-based; design: route oral, dose 30 mg/kg, time <=24; conditions: in vivo; procedure, shortened: as §1
[19] = biological target: NACHT, LRR and PYD domains-containing protein 3 (Homo sapiens) (UniProt Q96P20); assay: Inhibition of NLRP3 inflammasome activation in LPS/nigericin-treated human THP-1 cells assessed as LPS-induced IL-1beta secretion in LPS stimulation followed by pretreatment for 40 min before induced with nigericin for 40 min measured by western blot analysis; format: cell-based; conditions: time 80.0 min
Procedure, shortened: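 PMA-differentiated THP-1 cells were primed with LPS, exposed to graded compound doses for 40 min, then given nigericin for 40 min. Supernatants were immunoblotted for IL-1β and caspase-1. Cell extracts were immunoblotted for NLRP3, pro-IL-1β and pro-caspase-1.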

[20] = AUC (0 to t) in Sprague-Dawley rat at 10 mg/kg, po measured up to 24 hrs by LC-MS/MS analysis; format: ADME, organism-based; design: route oral, dose 10 mg/kg, time <=24; conditions: in vivo; procedure, shortened: as §1
[21] = Oral bioavailability in Sprague-Dawley rat at 30 mg/kg measured up to 24 hrs by LC-MS/MS analysis; format: ADME, organism-based; conditions: in vivo; procedure, shortened: as §1
THP-1 [22] = assay: Effect on ASC oligomerization in LPS/nigericin stimulated human THP-1 cells assessed as ASC specks in LPS stimulation for 3 hrs followed by pretreatment for 40 min before induced with nigericin for 40 min by ASC and DAPI staining based immunofluorescent microscopy; format: functional, cell-based; conditions: time 80.0 min
Procedure, shortened: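 THP-1 cells were LPS-primed, treated with compound, then activated with nigericin. Endogenous ASC was visualized by immunofluorescence microscopy. The proportion of cells with ASC specks was counted, with NLRP3 KO THP-1 cells as comparison.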

THP-1 [23] = assay: Antiinflammatory activity in human THP-1 cells assessed as inhibition of LPS-induced IL-1beta secretion in LPS stimulation for 3 hrs followed by pretreatment at 2uM for 40 min before induced with nigericin for 40 min measured by ELISA; format: functional; conditions: THP-1, 1.333 h, time 80 min
Procedure, shortened: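 THP-1 cells (2 × 10^5 cells/mL) differentiated with PMA (100 ng/mL) for 24 h. Next day, primed with LPS (1 μg/mL) for 3 h, then compound for 40 min, then nigericin (10 μM) for 40 min. IL-1β in supernatant measured by ELISA; % inhibition as mean ± SD of three independent experiments. The single-concentration screen used 2 μM.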

[24] = Tmax in Sprague-Dawley rat at 30 mg/kg, po measured up to 24 hrs by LC-MS/MS analysis; format: ADME, organism-based; conditions: in vivo; procedure, shortened: as §1
THP-1 [25] = assay: Effect on NLRP3 expression in LPS-stimulated human THP-1 cells preincubated for 40 mins followed by LPS addition and measured after 3 hrs by Western blot analysis; format: functional, cell-based; conditions: time 220.0 min; procedure, shortened: as §2
[26] = biological target: NACHT, LRR and PYD domains-containing protein 3 (Homo sapiens) (UniProt Q96P20); assay: Inhibition of NLRP3 in human THP-1cells assessed as increase in thermal stability at 0.5 to 5 uM at 57 deg C measured by cellular thermal shift assay; conditions: dose 0.5-5 µM

NACHT, LRR and PYD domains-containing protein 3 (Homo sapiens), sequence (Q96P20 whole entry, the tested form may be a part): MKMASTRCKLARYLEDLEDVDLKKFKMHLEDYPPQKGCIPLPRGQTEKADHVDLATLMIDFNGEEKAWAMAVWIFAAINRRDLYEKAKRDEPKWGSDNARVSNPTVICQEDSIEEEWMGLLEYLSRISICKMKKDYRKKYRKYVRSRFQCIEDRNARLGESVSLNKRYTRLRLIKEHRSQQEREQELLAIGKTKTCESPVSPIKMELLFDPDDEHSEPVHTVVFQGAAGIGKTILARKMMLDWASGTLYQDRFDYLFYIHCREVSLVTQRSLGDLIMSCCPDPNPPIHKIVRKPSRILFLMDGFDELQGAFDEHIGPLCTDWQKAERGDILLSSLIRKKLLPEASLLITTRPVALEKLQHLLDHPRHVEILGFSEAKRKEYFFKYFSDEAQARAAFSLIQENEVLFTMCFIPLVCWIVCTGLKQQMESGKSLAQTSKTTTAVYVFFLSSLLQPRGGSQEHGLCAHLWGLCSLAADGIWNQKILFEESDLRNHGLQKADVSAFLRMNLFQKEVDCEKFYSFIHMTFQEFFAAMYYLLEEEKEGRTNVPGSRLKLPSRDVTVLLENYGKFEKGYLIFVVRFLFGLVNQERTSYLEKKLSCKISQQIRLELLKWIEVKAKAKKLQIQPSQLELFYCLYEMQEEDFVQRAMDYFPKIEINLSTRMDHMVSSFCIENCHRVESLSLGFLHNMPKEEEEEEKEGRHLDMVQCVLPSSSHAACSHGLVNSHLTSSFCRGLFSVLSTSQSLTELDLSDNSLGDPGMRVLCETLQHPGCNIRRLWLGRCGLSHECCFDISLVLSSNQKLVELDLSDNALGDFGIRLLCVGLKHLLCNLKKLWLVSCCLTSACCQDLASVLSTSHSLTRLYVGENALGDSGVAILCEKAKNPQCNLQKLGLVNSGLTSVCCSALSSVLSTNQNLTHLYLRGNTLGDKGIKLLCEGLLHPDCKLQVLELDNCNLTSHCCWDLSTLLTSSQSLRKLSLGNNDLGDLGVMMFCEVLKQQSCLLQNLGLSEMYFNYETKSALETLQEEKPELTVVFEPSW

Q: For `COc1cc(/C=C/C(=O)c2ccc(F)cc2)c(OC)cc1Br`, which Activity (THP-1 [1]) is on record?
A: Its Activity is “Non-Toxic”.

Q: And the Cmax [2]?
A: Its Cmax is 82 ng/mL.

Q: What about the Activity (THP-1 [3]) of the same compound?
A: The Activity was “inactive”.

Q: And the Tmax [4]?
A: Its Tmax is 2.11 h.

Q: What about the AUC(0-t) at 24 h [5] of the same compound?
A: Its AUC(0-t) at 24 h is 23.5 ng·h/mL.

Q: And the Activity (THP-1 [6])?
A: The Activity was “inactive”.

Q: What about the half-life [7] of the same compound?
A: The half-life was 6.08 h.

Q: And the half-life [8]?
A: The half-life was 3.13 h.

Q: And the Activity (THP-1 [9])?
A: Its Activity is “inactive”.

Q: What about the Cmax [10] of the same compound?
A: Its Cmax is 3.35 ng/mL.

Q: And the Activity [11]?
A: The Activity was “Dose-Dependent Effect”.

Q: What about the Cmax [12] of the same compound?
A: Its Cmax is 13.6 ng/mL.

Q: What about the half-life [13] of the same compound?
A: Its half-life is 7.92 h.

Q: What about the half-life [14] of the same compound?
A: Its half-life is 7.43 h.

Q: What about the Activity (THP-1 [15]) of the same compound?
A: Its Activity is “inactive”.

Q: What about the Tmax [16] of the same compound?
A: The Tmax was 4.21 h.

Q: And the Tmax [17]?
A: The Tmax was 6.6 min.

Q: And the AUC(0-t) at 24 h [18]?
A: The AUC(0-t) at 24 h was 15.8 ng·h/mL.

Q: What about the inhibition [19] of the same compound?
A: Its inhibition is “inactive”.

Q: What about the AUCt [20] of the same compound?
A: The AUCt was 14.6 ng·h/mL.

Q: And the bioavailability [21]?
A: The bioavailability was 4.99%.

Q: What about the Activity (THP-1 [22]) of the same compound?
A: Its Activity is “Active”.

Q: And the inhibition at 2 µM (THP-1 [23])?
A: Its inhibition at 2 µM is 108%.

Q: And the Tmax [24]?
A: The Tmax was 1.26 h.

Q: And the Activity (THP-1 [25])?
A: The Activity was “inactive”.

Q: And the inhibition [26]?
A: Its inhibition is “Dose-Dependent Effect”.
